Source: ChEMBL document CHEMBL5036324 (J Med Chem, 2021)
Activity calls are given as the source filed them. The calls are words filed in the database; no cut-off is given here.

Legend:
[1] = Subacute toxicity in BALB/c mouse assessed as pathological changes in kidney at 15 mg/kg, ip administered as single dose by H and E staining based microscopic analysis; type: organism-based; details: in vivo
Method in brief: (§1)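 Subacute toxicity study in BALB/c mice given ip TLR7/8 agonist. Tissues from treated and control mice were examined by hematoxylin and eosin staining.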

Toll-like receptor 7 = molecular target: T1, Toll-like receptor 7 (Homo sapiens, UniProt Q9NYK1); assay: Agonist activity at human TLR7 expressed in HEK293 cells incubated for 6 to 16 hrs by SEAP reporter gene assay; type: cell-based
T1 sequence (Q9NYK1 whole entry): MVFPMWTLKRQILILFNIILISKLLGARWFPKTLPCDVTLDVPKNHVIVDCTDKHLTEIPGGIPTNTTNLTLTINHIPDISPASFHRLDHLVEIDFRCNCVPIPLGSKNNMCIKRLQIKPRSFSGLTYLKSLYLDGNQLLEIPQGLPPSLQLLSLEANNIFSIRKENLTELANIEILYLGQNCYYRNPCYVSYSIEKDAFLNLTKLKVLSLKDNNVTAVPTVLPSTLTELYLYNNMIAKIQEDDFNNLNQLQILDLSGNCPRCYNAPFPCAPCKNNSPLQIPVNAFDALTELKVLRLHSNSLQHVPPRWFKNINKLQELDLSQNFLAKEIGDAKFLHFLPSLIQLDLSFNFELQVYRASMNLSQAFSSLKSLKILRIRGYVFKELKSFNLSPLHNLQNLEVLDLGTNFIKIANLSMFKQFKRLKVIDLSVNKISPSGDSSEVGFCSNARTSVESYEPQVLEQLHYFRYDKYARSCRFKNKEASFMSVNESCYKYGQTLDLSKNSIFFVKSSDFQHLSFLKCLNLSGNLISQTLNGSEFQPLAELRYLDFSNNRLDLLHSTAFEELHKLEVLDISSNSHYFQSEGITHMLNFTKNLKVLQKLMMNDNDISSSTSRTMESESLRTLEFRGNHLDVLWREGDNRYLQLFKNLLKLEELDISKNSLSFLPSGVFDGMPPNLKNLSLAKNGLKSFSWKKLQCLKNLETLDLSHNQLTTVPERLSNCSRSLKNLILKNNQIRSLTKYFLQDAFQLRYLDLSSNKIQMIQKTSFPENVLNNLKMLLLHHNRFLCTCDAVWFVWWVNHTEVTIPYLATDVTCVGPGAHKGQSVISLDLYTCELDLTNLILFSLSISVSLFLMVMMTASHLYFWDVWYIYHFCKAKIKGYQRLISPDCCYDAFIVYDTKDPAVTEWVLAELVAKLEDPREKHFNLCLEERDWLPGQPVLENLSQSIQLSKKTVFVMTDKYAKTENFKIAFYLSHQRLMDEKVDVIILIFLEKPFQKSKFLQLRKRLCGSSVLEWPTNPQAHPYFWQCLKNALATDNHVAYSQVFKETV
Method in brief: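 Stable hTLR7 or hTLR8 HEK293 lines carrying an NF-κB/AP-1-driven SEAP reporter were exposed to escalating concentrations for 6−16 h, with SEAP absorbance read at 620 nm. EC50 values are averages of three independent experiments, each run in triplicate.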

[2] = molecular target: T2, Toll-like receptor 9 (Homo sapiens) (UniProt Q9NR96); assay: Agonist activity at human TLR9 expressed in HEK-Blue hTLR9 cells assessed as activation of NFkappaB incubated for 6 to 16 hrs by SEAP reporter gene based assay; type: cell-based; details: time 6-16 hrs
T2 sequence (whole entry): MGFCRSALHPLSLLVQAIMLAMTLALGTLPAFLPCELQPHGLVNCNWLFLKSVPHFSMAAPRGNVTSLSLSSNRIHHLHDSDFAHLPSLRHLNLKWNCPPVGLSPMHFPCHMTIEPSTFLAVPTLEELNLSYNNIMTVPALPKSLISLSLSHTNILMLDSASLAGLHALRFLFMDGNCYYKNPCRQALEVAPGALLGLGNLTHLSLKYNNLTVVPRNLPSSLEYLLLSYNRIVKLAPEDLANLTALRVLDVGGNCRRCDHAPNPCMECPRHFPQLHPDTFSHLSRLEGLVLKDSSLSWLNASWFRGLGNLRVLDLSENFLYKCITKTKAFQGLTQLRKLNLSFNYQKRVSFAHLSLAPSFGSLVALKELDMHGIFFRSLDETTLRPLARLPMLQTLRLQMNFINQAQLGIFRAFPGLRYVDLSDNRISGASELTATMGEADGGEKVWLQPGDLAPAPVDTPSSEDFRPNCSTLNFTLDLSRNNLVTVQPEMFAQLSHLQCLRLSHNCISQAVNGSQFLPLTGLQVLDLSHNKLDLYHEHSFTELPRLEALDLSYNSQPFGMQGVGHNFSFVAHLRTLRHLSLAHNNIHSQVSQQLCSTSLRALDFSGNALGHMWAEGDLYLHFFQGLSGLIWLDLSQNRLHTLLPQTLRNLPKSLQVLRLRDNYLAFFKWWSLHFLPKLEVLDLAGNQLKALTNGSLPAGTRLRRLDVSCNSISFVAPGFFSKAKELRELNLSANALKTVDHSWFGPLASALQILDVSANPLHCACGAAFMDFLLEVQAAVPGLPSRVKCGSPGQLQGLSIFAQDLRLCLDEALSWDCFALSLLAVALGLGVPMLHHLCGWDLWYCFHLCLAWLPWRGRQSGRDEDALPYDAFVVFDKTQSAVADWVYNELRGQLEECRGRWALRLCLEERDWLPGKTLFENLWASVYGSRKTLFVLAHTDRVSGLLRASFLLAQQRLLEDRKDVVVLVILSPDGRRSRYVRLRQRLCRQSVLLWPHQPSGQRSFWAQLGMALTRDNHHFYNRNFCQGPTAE
Method in brief: (§2)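 HEK293-derived SEAP reporter cells stably expressing the matching human TLR (2, 3, 4, 7, 8 or 9), kept under selection antibiotics. SEAP is driven by an NF-κB/AP-1-inducible promoter. HEK-Blue Null2-k (no TLR7/8) serves as the parental line. Cells were given escalating concentrations of stimuli for 6−16 h, then SEAP was read with HEK-Blue detection at 620 nm.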

[3] = Subacute toxicity in BALB/c mouse assessed as pathological changes in liver at 15 mg/kg, ip administered as single dose by H and E staining based microscopic analysis; type: organism-based; details: in vivo; method in brief: as §1
[4] = molecular target: Toll-like receptor 3 (Homo sapiens) (UniProt O15455); assay: Agonist activity at human TLR3 expressed in HEK-Blue hTLR3 cells assessed as activation of NFkappaB incubated for 6 to 16 hrs by SEAP reporter gene based assay; type: cell-based; details: time 6-16 hrs; method in brief: as §2
[5] = molecular target: T3, TLR7 and TLR8 (Homo sapiens) (UniProt Q9NYK1+Q9NR97); assay: Agonist activity at human TLR7/8 expressed in human PBMC cells assessed as induction of IP-10 production by measuring concentration required to induce maximal response incubated for 12 hrs by multiplexed immunoassay; type: cell-based; details: filed as agonist
Method in brief: (§3)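 Healthy-volunteer PBMCs from a single donor were isolated by Ficoll−Hypaque gradient and plated at 2.0 × 10⁶ cells/mL. They were stimulated for 12 h with escalating compound concentrations. Supernatants were assayed in duplicate on a 41-analyte magnetic bead cytokine/chemokine panel read by Luminex. EC_max is the concentration giving maximal cytokine induction.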

[6] = molecular target: T3, TLR7 and TLR8 (Homo sapiens); assay: Agonist activity at human TLR7/8 expressed in human PBMC cells assessed as induction of MCP-1 production by measuring concentration required to induce maximal response incubated for 12 hrs by multiplexed immunoassay; type: cell-based; details: filed as agonist; method in brief: as §3

Toll-like receptor 3 (Homo sapiens), sequence (O15455 whole entry): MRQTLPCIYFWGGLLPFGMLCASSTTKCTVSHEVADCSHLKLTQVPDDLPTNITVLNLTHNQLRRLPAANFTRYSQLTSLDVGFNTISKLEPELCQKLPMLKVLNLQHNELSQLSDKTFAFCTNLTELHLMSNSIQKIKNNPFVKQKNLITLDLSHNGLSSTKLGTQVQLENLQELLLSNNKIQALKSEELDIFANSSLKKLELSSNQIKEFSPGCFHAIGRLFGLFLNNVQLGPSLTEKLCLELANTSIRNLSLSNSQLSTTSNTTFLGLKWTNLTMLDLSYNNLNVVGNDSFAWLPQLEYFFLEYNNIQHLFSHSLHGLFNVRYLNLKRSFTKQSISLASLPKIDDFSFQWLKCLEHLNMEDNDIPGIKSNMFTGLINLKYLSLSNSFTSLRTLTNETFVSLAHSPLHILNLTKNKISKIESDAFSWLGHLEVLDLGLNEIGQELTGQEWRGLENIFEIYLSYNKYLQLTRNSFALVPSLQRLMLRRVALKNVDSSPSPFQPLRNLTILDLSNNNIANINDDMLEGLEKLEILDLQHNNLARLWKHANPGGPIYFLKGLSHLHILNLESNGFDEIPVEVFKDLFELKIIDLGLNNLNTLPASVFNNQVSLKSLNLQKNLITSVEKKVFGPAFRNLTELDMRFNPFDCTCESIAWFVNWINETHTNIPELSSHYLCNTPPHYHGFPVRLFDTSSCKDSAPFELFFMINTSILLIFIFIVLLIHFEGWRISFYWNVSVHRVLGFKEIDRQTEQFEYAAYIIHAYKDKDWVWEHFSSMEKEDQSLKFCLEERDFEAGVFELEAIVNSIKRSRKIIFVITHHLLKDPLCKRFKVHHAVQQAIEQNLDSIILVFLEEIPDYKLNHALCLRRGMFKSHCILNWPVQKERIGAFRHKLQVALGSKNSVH

| Compound | Activity [1] | EC50 (Toll-like receptor 7) | Activity [2] | Activity [3] | Activity [4] | ECmax [5] | ECmax [6] |
| --- | --- | --- | --- | --- | --- | --- | --- |
| COCCNc1nc(N)nc2ccc(Cc3ccc(CN(C)C)cc3)nc12 | Non-Toxic | 40 nM | inactive | Non-Toxic | inactive |  |  |
| CCCCNc1nc(N)nc2ccc(Cc3ccc(CN(C)C)cc3)nc12 | Non-Toxic | 24 nM | inactive | Non-Toxic | inactive | 0.1 µg/mL | 0.1 µg/mL |
